We go through three compounds from ChEMBL document CHEMBL5653631, “A Potent and Selective ULK1 Inhibitor Suppresses Autophagy and Sensitizes Cancer Cells to Nutrient Stress” (iScience, 2018).

By inhibition is commonly meant the relative decrease from the control value, in per cent.

For assay [1], the target named is Cyclin-dependent kinase 1 (Homo sapiens) (UniProt P06493). The assay can be described thus: Inhibition of human recombinant CDC2 at 15 nM in presence of ATP by radiometric assay relative to control.
The target in assay [2] is Receptor tyrosine-protein kinase erbB-2 (Homo sapiens) (UniProt P04626). Description: Inhibition of human recombinant ErbB2 at 15 nM in presence of ATP by radiometric assay relative to control.
Assay [3] concerns the target T1, Tyrosine-protein kinase Mer (Homo sapiens) (UniProt Q12866).
T1 sequence (whole entry): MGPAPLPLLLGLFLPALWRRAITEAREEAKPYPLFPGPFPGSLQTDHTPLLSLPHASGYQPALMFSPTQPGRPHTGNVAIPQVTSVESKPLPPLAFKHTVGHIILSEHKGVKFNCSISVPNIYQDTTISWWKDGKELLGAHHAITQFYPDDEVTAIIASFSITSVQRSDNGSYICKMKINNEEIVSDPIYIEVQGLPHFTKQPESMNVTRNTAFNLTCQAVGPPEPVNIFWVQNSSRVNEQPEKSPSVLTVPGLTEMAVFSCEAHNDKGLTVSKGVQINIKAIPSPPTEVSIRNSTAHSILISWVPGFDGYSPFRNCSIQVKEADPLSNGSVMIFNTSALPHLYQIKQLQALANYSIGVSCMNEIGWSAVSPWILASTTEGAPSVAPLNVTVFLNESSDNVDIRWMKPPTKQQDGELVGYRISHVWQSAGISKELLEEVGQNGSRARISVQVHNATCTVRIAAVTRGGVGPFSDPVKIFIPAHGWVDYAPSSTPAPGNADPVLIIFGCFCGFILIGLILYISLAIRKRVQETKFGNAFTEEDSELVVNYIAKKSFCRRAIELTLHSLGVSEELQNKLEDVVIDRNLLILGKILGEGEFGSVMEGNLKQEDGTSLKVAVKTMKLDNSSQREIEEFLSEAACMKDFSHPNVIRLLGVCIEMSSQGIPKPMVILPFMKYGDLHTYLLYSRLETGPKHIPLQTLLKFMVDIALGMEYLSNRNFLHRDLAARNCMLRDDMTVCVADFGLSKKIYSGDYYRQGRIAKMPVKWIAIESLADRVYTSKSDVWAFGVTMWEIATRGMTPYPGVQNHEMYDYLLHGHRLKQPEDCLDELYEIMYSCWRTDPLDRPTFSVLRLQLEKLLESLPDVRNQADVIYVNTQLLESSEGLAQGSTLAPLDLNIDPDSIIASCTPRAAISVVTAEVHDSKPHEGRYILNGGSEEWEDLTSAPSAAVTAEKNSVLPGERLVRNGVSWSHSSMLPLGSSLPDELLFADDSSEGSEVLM
The assay can be described thus: Inhibition of human recombinant MER at 15 nM related to control ULK1.

In assay [4] the target is Serine/threonine-protein kinase NIM1 (Homo sapiens) (UniProt Q8IY84). Description: Inhibition of human recombinant NIM1 at 15 nM related to control ULK1.
Assay [5] addresses T2, Aurora kinase A (Homo sapiens) (UniProt O14965).
T2 sequence (whole entry): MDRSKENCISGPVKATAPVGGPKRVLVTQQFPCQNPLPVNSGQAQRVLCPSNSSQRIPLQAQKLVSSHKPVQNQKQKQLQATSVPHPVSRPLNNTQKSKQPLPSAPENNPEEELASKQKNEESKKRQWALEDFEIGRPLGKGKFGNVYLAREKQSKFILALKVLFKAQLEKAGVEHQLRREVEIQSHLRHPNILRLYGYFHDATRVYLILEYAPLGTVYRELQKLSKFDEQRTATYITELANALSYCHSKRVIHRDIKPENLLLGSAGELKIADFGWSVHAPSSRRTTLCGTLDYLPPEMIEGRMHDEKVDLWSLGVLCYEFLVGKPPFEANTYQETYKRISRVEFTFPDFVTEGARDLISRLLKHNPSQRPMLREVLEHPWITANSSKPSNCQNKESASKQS
Description: Inhibition of human recombinant AurA at 40 nM in presence of ATP by radiometric assay relative to control. Summed up:
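Panel of 327 recombinant human kinases, each assayed in vitro by radiometric activity assay in duplicate at a single inhibitor concentration per compound, chosen with reference to its ULK1 inhibition. Activity remaining was expressed as percent of vehicle control, and percent inhibition was calculated as 100 minus percent activity remaining.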

The target in assay [6] is Proto-oncogene tyrosine-protein kinase Src (Homo sapiens) (UniProt P12931). The assay can be described thus: Inhibition of human recombinant SRC at 40 nM in presence of ATP by radiometric assay relative to control.
In assay [7] the target is Death-associated protein kinase 2 (Homo sapiens) (UniProt Q9UIK4). The assay can be described thus: Inhibition of human recombinant DAPK2 at 40 nM related to control ULK1.
For assay [8], the target named is T3, Dual specificity tyrosine-phosphorylation-regulated kinase 3 (Homo sapiens) (UniProt O43781).
T3 sequence (whole entry): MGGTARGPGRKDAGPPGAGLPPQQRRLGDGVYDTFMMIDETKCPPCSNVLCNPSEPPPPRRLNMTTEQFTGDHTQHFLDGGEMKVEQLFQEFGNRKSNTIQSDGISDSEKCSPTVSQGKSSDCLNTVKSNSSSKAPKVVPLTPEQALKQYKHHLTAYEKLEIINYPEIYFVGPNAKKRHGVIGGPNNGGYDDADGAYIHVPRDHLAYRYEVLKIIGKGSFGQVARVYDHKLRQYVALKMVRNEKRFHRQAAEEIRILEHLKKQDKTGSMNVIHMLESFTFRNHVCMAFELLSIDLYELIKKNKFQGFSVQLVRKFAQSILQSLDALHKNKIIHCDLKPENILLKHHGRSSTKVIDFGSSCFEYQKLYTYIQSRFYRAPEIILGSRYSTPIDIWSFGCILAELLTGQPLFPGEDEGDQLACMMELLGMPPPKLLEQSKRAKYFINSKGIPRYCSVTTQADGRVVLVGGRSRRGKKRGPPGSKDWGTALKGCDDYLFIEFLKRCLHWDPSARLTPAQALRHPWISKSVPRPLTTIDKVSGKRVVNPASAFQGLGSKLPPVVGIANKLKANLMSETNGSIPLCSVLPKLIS
The assay can be described thus: Inhibition of human recombinant DYRK3 at 40 nM related to control ULK1.

Assay [9] has as its target Vascular endothelial growth factor receptor 3 (Homo sapiens) (UniProt P35916). Description: Inhibition of human recombinant FLT4 at 40 nM related to control ULK1.
Assay [10] has as its target Activin receptor type-2A (Homo sapiens) (UniProt P27037). Description: Inhibition of human recombinant ACTR2 at 40 nM in presence of ATP by radiometric assay relative to control.
Assay [11] deals with Myosin light chain kinase 2, skeletal/cardiac muscle (Homo sapiens) (UniProt Q9H1R3). The assay can be described thus: Inhibition of human recombinant skMLCK at 500 nM in presence of ATP by radiometric assay relative to control.
The target of assay [12] is Serine/threonine-protein kinase N2 (Homo sapiens) (UniProt Q16513). Description: Inhibition of human recombinant PKN2 at 500 nM related to control ULK1.

Regarding `CC(C)[C@H](NC(=O)c1cc(-c2cnn3cc(-c4ccc(OCCN5CCCCC5)cc4)cnc23)cs1)C(F)(F)F`, the inhibition in assay [1] worked out at 24%; in [2] it was 0%. Also, the fold change (FC) turned out to be 0.39 in assay [3] and 0.07 in [4].

Turning to `O=C(N[C@@H](C1CC1)C(F)(F)F)c1cc(-c2cnn3cc(-c4ccc(F)cc4)cnc23)cs1`, the figures for the inhibition in assay [5], in [6] and in [10] were 22%, 2% and 1%, respectively. Moreover, the figures for the fold change (FC) in [7], in assay [8] and in assay [9] were 0, 0.41 and 0.26, respectively.

In the case of `CNC(=O)c1ccccc1Oc1nc(Nc2cc(OC)c(OC)c(OC)c2)ncc1Br`, the inhibition in [11] worked out at 0%. The fold change (FC) in assay [12] turned out to be 0.
